Source: PubChem BioAssay (several laboratories)
BaF3 parental: parental Ba/F3 viability inhibition as JAK2V617F counter-screen; 220,000 tested, 1.1% active; CellTiter-Glo ATP luminescence; inhibition, % at 5.6 µM;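 active means inhibition above a per-campaign cutoff, the mean inhibition of all tested compounds plus 3 SD, cut at about 27% in these data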;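 further: 0% = DMSO wells and 100% = JAK Inhibitor I control wells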
Ba/F3 V617F tox: loss of viability in JAK2V617F-driven Ba/F3 cells; Ba/F3 EpoR-JAK2V617F viability, ATP luminescence; inhibition, % at 5.6 µM; 220,000 tested, 1.1% active; AID 1446;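 active means inhibition above the campaign mean plus 3 SD over all tested compounds, cut at about 24% in these data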;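 further: cytokine-independent growth of Ba/F3 cells driven by EpoR plus mutant JAK2; 0% = DMSO-treated cells and 100% = JAK inhibitor I control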
APP transl inh: APP translation inhibition; SH-SY5Y APP 5'UTR-luciferase reporter, luminescence; inhibition, % at 2 µM; 190,000 tested, 0.82% active; AID 1285;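 active means inhibition above a set limit, derived from the sample mean plus 3 SD, cut at about 45% in these data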
bCat nuc transl: modulators of beta-catenin nuclear translocation; HeLa beta-catenin nuclear translocation, immunofluorescence imaging; nuclear translocation activity, % at 5 µM; 190,000 tested, 0.3% active; AID 1665;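 active means nuclear translocation activity above 50% at 5 µM, with a well cell count of 50 or more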;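 further: per-cell ratio of nuclear to cytoplasmic median beta-catenin stain intensity; plate controls were DMSO negative control for no effect and GSK-3 inhibitor IX positive control for full effect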
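Assay system: human HeLa cells, native beta-catenin; doses: 5 µM primary, 0.02–20 µM confirmation; incubation: compound treatment 24 h, 37°C, 5% CO2; technique: fluorescence imaging of beta-catenin antibody stain plus DAPI; measure: % activation, nuclear-to-cytoplasmic median beta-catenin signal ratio per cell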
IEC-6 tox: IEC-6 cytotoxicity, counter-screen for KLF5 inhibitors; AID 1825; inhibition, % at 5 µM; 290,000 tested, 0.78% active; luminescence viability; in the data active means inhibition above about 22%;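 further: 0% = plate median of test compound wells and 100% = cytotoxic reference compound wells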
MT stabilizer: microtubule stabilizers in HeLa cells | HeLa tubulin immunostaining HCS, 24 h; share of cells brighter than vehicle mean+2SD | 200,000 tested, 0.83% active | % tubulin-high responders, % at 10 µM;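 active means plate Z-score above 3 for both tubulin-high and condensed-nucleus cell shares, with cell loss under 80%, at 10 µM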;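 further: anti alpha tubulin signal scored within the nucleus-defined area of each cell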
BaF3 tox 2: counter-screen for JAK2V617F inhibitors: parental Ba/F3 viability inhibitors. shares compounds with Ba/F3 V617F tox. CellTiter-Glo luminescence; cells kept alive by added IL-3. inhibition, % at 5.6 µM. 580 tested, 31% active;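 active means cell growth inhibition above the hit limit set in the earlier mutant JAK2 cell screen, cut at about 27% in these data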;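 further: plate controls were DMSO-treated cells for no effect and JAK Inhibitor I control wells for full effect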
JAK2V617F conf: Ba/F3 EpoR-JAK2V617F viability loss, confirmation. shares compounds with Ba/F3 V617F tox. CellTiter-Glo luminescence. inhibition, % at 5.6 µM. 580 tested, 66% active. AID 1521;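 active means mean inhibition above the hit cutoff derived in the earlier primary screen, cut at about 25% in these data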;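 further: 0% = DMSO-treated cells and 100% = JAK inhibitor I control wells; higher means lower luminescence from reduced cell ATP and viability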
Starred values were filed as active, the others as inactive; . = no result given. This is a sample that favours compounds with a hit; in the whole collection about 2.2% have one here.

SMILES	BaF3 parental	Ba/F3 V617F tox	APP transl inh	bCat nuc transl	IEC-6 tox	MT stabilizer	BaF3 tox 2	JAK2V617F conf
CCCc1[nH]n(-c2ccc(F)cc2)c(=O)c1C=NCC1CCCO1 (centres undefined)	-0.1	-2.2	18.0	-2.5	-7.5	2.7	.	.
CC(C)c1c(C(=O)N/N=C/C=C/c2ccccc2)nnn1-c1nonc1N	.	.	.	.	-0.1	.	.	.
O=C(Nc1cccc2c1[nH]c1ccccc12)C(F)(F)F	17.0	53.1*	4.3	2.1	-1.8	1.8	3.9	52.2*
Cc1oc2c(O)c(O)ccc2c(=O)c1-c1cnn(-c2ccccc2)c1	-0.1	45.4*	-18.3	0.3	1.2	7.8	22.6	99.4*
CCCCN(CC)Cc1ccc(CNC(=O)Nc2ccc(Cl)cc2)o1	-0.7	47.0*	-6.8	-0.7	17.7	2.1	14.4	41.6*
NS(=O)(=O)c1ccc(N=Nc2c(O)ccc3ccccc23)cc1	9.1	2.2	9.3	1.1	3.8	3.7	.	.
CCOc1ccc(N2CC(C(=O)Nc3cccnc3)CC2=O)cc1 (centres undefined)	.	.	.	.	2.5	.	.	.
O=S(=O)(c1cnc(Cl)c(Cl)c1)N1CCc2ccccc21	-2.9	25.3*	.	-0.5	-2.3	.	-6.3	58.7*
O=C(O)c1cccc(S(=O)(=O)N2CCN(Cc3ccc4c(c3)OCO4)CC2)c1	.	.	.	.	-5.9	.	.	.
C=CCn1c(=O)c(C(=O)NCc2ccccc2Cl)c(O)c2ccccc21	.	.	.	.	-6.9	.	.	.
N/C(=N\OC(=O)c1cccc(Br)c1)c1ccc(Br)cc1	0.7	35.0*	5.4	0.9	6.6	0.8	-3.0	-2.1
Cc1cc(OC(C)C(=O)N(Cc2ccco2)C2CCS(=O)(=O)C2)cc(C)c1Cl (centres undefined)	.	.	.	.	0.9	.	.	.
NS(=O)(=O)c1ccc(Sc2nc3ccccc3s2)c([N+](=O)[O-])c1	21.4	65.3*	.	1.6	4.1	.	35.8*	93.3*
C/C(=C\C(=O)O)CC(=O)O	4.2	53.0*	-14.2	-5.9	5.0	2.5	-5.8	-7.1
O=C(Nc1ccc(S(=O)(=O)Nc2cnc3ccccc3n2)cc1)c1cccc(OC(F)F)c1	.	.	.	.	-1.9	.	.	.
OCC1CCCC(n2cnc3c(=S)nc[nH]c32)O1 (centres undefined)	21.7	24.5*	.	-1.0	11.3	.	-0.3	1.2
Cc1cccc(NC(=O)c2ccccc2O)c1C	3.0	4.0	-56.1	-1.5	4.2	3.6	.	.
COc1ccc(Cl)cc1S(=O)(=O)N1CCN=C1Cc1ccccc1	.	.	.	.	-3.5	.	.	.
CC(C)(C)OC(=O)CNC(=O)c1nc[nH]c1C(=O)N1CCN(C(=O)OC(C)(C)C)CC1	.	.	.	.	-3.6	.	.	.
COc1ccc(/C=C/CN2CCC(n3nccc3NC(=O)C3CCCC3)CC2)cc1	.	.	.	.	-1.3	.	.	.
O=C(Nc1ccccc1)c1cnc2ccccc2n1	9.5	102.6*	-51.1	-2.3	19.4	1.5	-0.8	-3.9
CCC(=O)Nc1cccc(-c2cnc3ccccc3n2)c1	5.3	2.6	-52.0	.	-0.3	2.0	.	.
O=C(NNC(=S)NC(=O)c1ccccc1[N+](=O)[O-])c1ccccc1[N+](=O)[O-]	7.2	4.2	-6.1	-0.3	0.4	1.9	.	.
CC(C)(C)c1ccc(OCc2ccc(C(=O)Nc3cccnc3)o2)cc1	.	.	.	.	1.4	.	.	.
O=C1/C(=C/c2ccc(O)c(O)c2)SC(=S)N1Nc1ccccc1	-5.7	37.9*	-35.2	0.9	-0.9	8.4	-1.7	66.8*
SMILES	BaF3 parental	Ba/F3 V617F tox	APP transl inh	bCat nuc transl	IEC-6 tox	MT stabilizer	BaF3 tox 2	JAK2V617F conf
Cc1c(C#N)c(NC(=O)CCl)n(Cc2cccs2)c1C	0.1	36.0*	-23.3	3.5	5.6	39.5*	34.8*	97.2*
COc1ccc2nc(C)cc(Sc3nc4ccccc4s3)c2c1	5.2	31.9*	.	-1.1	17.9	.	17.3	55.1*
CC1(C)CC(=O)c2cnc(NC(=O)CCc3ccccc3)nc2C1	-1.1	95.3*	14.4	0.0	-0.8	1.6	-5.6	-7.5
CC(C)(C)C1CCc2onc(C(=O)Nc3cnn(Cc4ccc(F)cc4)c3)c2C1 (centres undefined)	0.3	-4.5	10.1	-0.7	-3.1	5.4	.	.
Cc1cc(C)c(NC(=O)CSc2nnc(CN3CCOCC3)n2C)c(C)c1	.	.	.	.	-3.0	.	.	.
O=S(=O)(c1cnc(Cl)c(Br)c1)N1CCc2ccccc21	-0.4	27.7*	.	-0.1	-4.7	.	-0.5	58.4*
CSc1cccc(NC(=S)N2CCC(N(C)C3CCCCCC3)CC2)c1	11.0	5.0	17.1	0.3	5.8	1.8	.	.
Cc1c2ccccc2cc(Cc2ccccc2)[n+]1C	.	.	.	.	4.7	.	.	.
COc1cccc(/C=N\n2c(C)nnc2C)c1OC	-1.3	-3.0	7.0	-1.8	-3.1	4.0	.	.
CCCOc1ccc(C(=O)C(CN2CCCC2)c2ccccc2)cc1 (centres undefined)	6.3	65.5*	92.2*	13.5	6.1	19.2	52.3*	99.1*
CCOc1cc(C(=O)Nc2ccc(N3CCN(S(C)(=O)=O)CC3)cc2)cc(OCC)c1OCC	4.7	100.3*	-3.9	.	-4.7	3.2	-0.9	7.2
Cc1c(Cc2ccccc2)c(=O)oc2c(O)c(O)ccc12	1.2	43.8*	-4.5	0.9	3.9	4.3	2.2	63.8*
CC1CN(Cc2cc(=O)[nH]c(C3CC3)n2)CC(C)O1 (centres undefined)	4.0	39.9*	1.1	0.1	9.2	1.7	-5.6	-5.3
O=C(Nc1cc(S(=O)(=O)N2CCCCC2)ccc1Cl)c1ccccc1NS(=O)(=O)c1ccc(F)cc1	15.0	28.4*	-1.1	0.1	5.8	5.7	69.7*	78.8*
Oc1ccc(N=Nc2ccccc2)o1	.	.	.	.	11.8	.	.	.
COc1ccccc1NC(=O)C1C2CCCCC21 (centres undefined)	1.6	93.9*	2.2	-6.8	-3.4	2.3	-7.9	-7.6
O=C(CC1C(=O)NCCN1Cc1cccc(F)c1)NCCCCCN1CCOCC1 (centres undefined)	.	.	.	.	2.1	.	.	.
COc1ccc2nc(NC(=O)CN3CCOCC3)sc2c1	5.5	82.7*	-5.3	-3.7	-0.9	2.9	1.4	-6.2
CCOC(=O)N1CCC(NC(=O)CS(=O)Cc2nc(-c3ccccc3C)oc2C)CC1 (centres undefined)	.	.	.	.	2.8	.	.	.
Nc1ccc(-c2nc3ncccc3o2)cc1	.	.	.	.	6.2	.	.	.
COCCC(=O)Nc1ccc2c(c1)CN(C(=O)c1ccc(CSC)o1)CC2	.	.	.	.	-0.6	.	.	.
Cc1cc(F)ccc1NCc1ccncc1	0.5	50.1*	-9.5	0.7	-4.9	3.0	-4.0	-3.9
